Test results published in ChEMBL document CHEMBL2010753, “Free radical scavenging and antiproliferative properties of Biginelli adducts” (2012).
Converted amounts (≈) assume the structure as drawn. The source made the active and inactive calls. The rule behind the calls is not given here.

Columns and labels:
Type in all cases: functional
[1] = Growth inhibition of human NCI-ADR-RES cells after 48 hrs by sulforhodamine B assay
OVCAR-3 = assay: Growth inhibition of human OVCAR3 cells after 48 hrs by sulforhodamine B assay; settings: OVCAR-3, 48 h
U-251 = assay: Growth inhibition of human U251 cells after 48 hrs by sulforhodamine B assay; settings: U-251, 48 h
HT-29 = assay: Growth inhibition of human HT-29 cells after 48 hrs by sulforhodamine B assay; settings: HT-29, 48 h
PC-3 = assay: Growth inhibition of human PC3 cells after 48 hrs by sulforhodamine B assay; settings: PC-3, 48 h
[2] = Antioxidant activity assessed as scavenging of DPPH at 160 uM after 30 mins by spectrophotometry
NCI-H460 = assay: Growth inhibition of human NCI-H460 cells after 48 hrs by sulforhodamine B assay; settings: NCI-H460, 48 h
786-0 = assay: Growth inhibition of human 786-0 cells after 48 hrs by sulforhodamine B assay; settings: 786-0, 48 h
[3] = Antioxidant activity assessed as concentration required for 50% DPPH scavenging activity after 30 mins by spectrophotometry relative to monastrol
[4] = Antioxidant activity assessed as scavenging of DPPH at 24.2 uM up to 10 mins by spectrophotometry
Summary of the method: (§1)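 Kinetic run: reaction medium with 10 nmol DPPH radicals in ethanol and compound at the stated concentration, DPPH scavenging followed over time up to 10 min. Three independent experiments, each in triplicate.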

[5] = Antioxidant activity assessed as concentration required to scavenge 50% superoxide anions after 10 mins by spectrophotometry
[6] = Antioxidant activity assessed as concentration required for 50% DPPH scavenging activity after 30 mins by spectrophotometry
[7] = Antioxidant activity assessed as scavenging of DPPH at 29.7 uM up to 10 mins by spectrophotometry; summary of the method: as §1

Row | Structure (SMILES) | GI50 [1] [µg/mL] | GI50 (OVCAR-3) [µg/mL] | GI50 (U-251) [µg/mL] | GI50 (HT-29) [µg/mL] | GI50 (PC-3) [µg/mL] | Activity [2] | GI50 (NCI-H460) [µg/mL] | GI50 (786-0) [µg/mL] | fold change (FC) [3] | Activity [4] [pmol] | Activity [5] [µM] | IC50 [6] [µM] | Activity [7] [pmol]
1 | CCOC(=O)C1=C(C)NC(=O)NC1C1CCCCC1 (configuration not stated) | > 250 | > 250 | 142 (≈ 533 µM) | > 250 | > 250 | inactive | > 250 | > 250 | – | – | – | – | –
2 | CCOC(=O)C1=C(C)NC(=S)NC1c1ccc(OC)cc1 (configuration not stated) | 3.2 (≈ 10.4 µM) | 0.99 (≈ 3.23 µM) | 29 (≈ 94.7 µM) | 30.6 (≈ 99.9 µM) | 5.5 (≈ 18 µM) | inactive | 31.4 (≈ 102 µM) | 25.9 (≈ 84.5 µM) | – | – | – | – | –
3 | CCOC(=O)C1=C(C)NC(=O)NC1c1ccc(F)cc1 (configuration not stated) | 3.6 (≈ 12.9 µM) | 27.1 (≈ 97.4 µM) | 23.5 (≈ 84.4 µM) | 25.3 (≈ 90.9 µM) | 3.1 (≈ 11.1 µM) | inactive | 28.1 (≈ 101 µM) | 24.7 (≈ 88.8 µM) | – | – | – | – | –
4 | COc1cccc2c1C(=O)c1c(O)c3c(c(O)c1C2=O)C[C@@](O)(C(=O)CO)C[C@@H]3O[C@H]1C[C@H](N)[C@H](O)[C@H](C)O1 [DOXORUBICIN] | 0.14 (≈ 0.258 µM) | 0.27 (≈ 0.497 µM) | 0.068 (≈ 0.125 µM) | 0.27 (≈ 0.497 µM) | 0.24 (≈ 0.442 µM) | – | < 0.025 | 0.18 (≈ 0.331 µM) | – | – | – | – | –
5 | CCOC(=O)C1=C(C)NC(=O)NC1c1ccc(O)cc1 (configuration not stated) | 3.2 (≈ 11.6 µM) | 27.3 (≈ 98.8 µM) | 4.2 (≈ 15.2 µM) | 28.7 (≈ 104 µM) | 136 (≈ 492 µM) | inactive | 40.6 (≈ 147 µM) | 25.8 (≈ 93.4 µM) | – | – | – | – | –
6 | CCOC(=O)C1=C(C)NC(=O)NC1c1ccccc1 (configuration not stated) | > 250 | > 250 | > 250 | > 250 | > 250 | inactive | 28.9 (≈ 111 µM) | > 250 | – | – | – | – | –
7 | CCOC(=O)C1=C(C)NC(=O)NC1c1ccc(OC)cc1 (configuration not stated) | 5.7 (≈ 19.6 µM) | 8 (≈ 27.6 µM) | 11.6 (≈ 40 µM) | 28.3 (≈ 97.5 µM) | 26.5 (≈ 91.3 µM) | inactive | > 250 | 24.8 (≈ 85.4 µM) | – | – | – | – | –
8 | CCOC(=O)C1=C(C)NC(=S)NC1c1cc(OC)c(O)c(OC)c1 (configuration not stated) | 25 (≈ 70.9 µM) | 1.9 (≈ 5.39 µM) | 0.77 (≈ 2.18 µM) | 28.2 (≈ 80 µM) | 19 (≈ 53.9 µM) | Active | 65.6 (≈ 186 µM) | 13.4 (≈ 38 µM) | 37 | 370 | 78 | 24.2 | –
9 | CCOC(=O)C1=C(C)NC(=S)NC1c1ccc(O)c(O)c1 (configuration not stated) | 24.3 (≈ 78.8 µM) | 25 (≈ 81.1 µM) | 26.5 (≈ 85.9 µM) | 22.7 (≈ 73.6 µM) | 25 (≈ 81.1 µM) | Active | 31.7 (≈ 103 µM) | 28.3 (≈ 91.8 µM) | 37 | – | – | 29.7 | 413
10 | CCOC(=O)C1=C(C)NC(=S)NC1c1ccc(F)cc1 (configuration not stated) | 26.1 (≈ 88.7 µM) | 24.7 (≈ 83.9 µM) | 28.3 (≈ 96.1 µM) | 26.5 (≈ 90 µM) | 1.7 (≈ 5.78 µM) | inactive | 14.2 (≈ 48.2 µM) | 24.5 (≈ 83.2 µM) | – | – | – | – | –
11 | CCOC(=O)C1=C(C)NC(=O)NC1c1cccc(O)c1 (configuration not stated) | 11.7 (≈ 42.3 µM) | 6 (≈ 21.7 µM) | 5.1 (≈ 18.5 µM) | 27.1 (≈ 98.1 µM) | 34.7 (≈ 126 µM) | inactive | 42 (≈ 152 µM) | 26.3 (≈ 95.2 µM) | – | – | – | – | –
12 | CCOC(=O)C1=C(C)NC(=S)NC1c1ccc2c(c1)OCO2 (configuration not stated) | 57.1 (≈ 178 µM) | 55.3 (≈ 173 µM) | 25.9 (≈ 80.8 µM) | 31.4 (≈ 98 µM) | 13.4 (≈ 41.8 µM) | inactive | 27 (≈ 84.3 µM) | 27 (≈ 84.3 µM) | – | – | – | – | –
13 | CCOC(=O)C1=C(C)NC(=S)NC1c1ccccc1 (configuration not stated) | 27.4 (≈ 99.1 µM) | 27.7 (≈ 100 µM) | 26.6 (≈ 96.3 µM) | 29.8 (≈ 108 µM) | 42.2 (≈ 153 µM) | inactive | 28 (≈ 101 µM) | 27.7 (≈ 100 µM) | – | – | – | – | –
14 | CCOC(=O)C1=C(C)NC(=O)NC1c1ccc2c(c1)OCO2 (configuration not stated) | 15.5 (≈ 50.9 µM) | 32.4 (≈ 106 µM) | 34.9 (≈ 115 µM) | 29.9 (≈ 98.3 µM) | 83.1 (≈ 273 µM) | inactive | 48.9 (≈ 161 µM) | 26.3 (≈ 86.4 µM) | – | – | – | – | –
15 | CCOC(=O)C1=C(C)NC(=O)NC1c1ccc(O)c(OC)c1 (configuration not stated) | 0.25 (≈ 0.816 µM) | 1.7 (≈ 5.55 µM) | 4.5 (≈ 14.7 µM) | 28.1 (≈ 91.7 µM) | 46.3 (≈ 151 µM) | 65% | 126 (≈ 410 µM) | 17.5 (≈ 57.1 µM) | – | – | – | 105 | –
16 | CCOC(=O)C1=C(C)NC(=S)NC1C1CCCCC1 (configuration not stated) | 24.1 (≈ 85.3 µM) | 2.2 (≈ 7.79 µM) | 25.2 (≈ 89.2 µM) | 25.2 (≈ 89.2 µM) | 0.46 (≈ 1.63 µM) | inactive | 3.5 (≈ 12.4 µM) | 4.2 (≈ 14.9 µM) | – | – | – | – | –
17 | CCOC(=O)C1=C(C)NC(=S)NC1c1ccc(O)cc1 (configuration not stated) | 83.6 (≈ 286 µM) | 37.7 (≈ 129 µM) | 77.2 (≈ 264 µM) | > 250 | 47.6 (≈ 163 µM) | inactive | > 250 | 27.5 (≈ 94.1 µM) | – | – | – | – | –
18 | CCOC(=O)C1=C(C)NC(=S)N[C@H]1c1cccc(O)c1 [S-MENASTROL] | 22.2 (≈ 75.9 µM) | 14.4 (≈ 49.3 µM) | 24 (≈ 82.1 µM) | 29.6 (≈ 101 µM) | 5.6 (≈ 19.2 µM) | inactive | 10.6 (≈ 36.3 µM) | 4 (≈ 13.7 µM) | – | – | – | – | –
19 | CCOC(=O)C1=C(C)NC(=O)NC1c1ccc(SC)cc1 (configuration not stated) | 2.7 (≈ 8.81 µM) | 10 (≈ 32.6 µM) | 8 (≈ 26.1 µM) | 10.2 (≈ 33.3 µM) | 9.5 (≈ 31 µM) | inactive | 3.6 (≈ 11.7 µM) | 2.5 (≈ 8.16 µM) | – | – | – | – | –
20 | CCOC(=O)C1=C(C)NC(=S)NC1c1ccc(O)c(OC)c1 (configuration not stated) | 59.7 (≈ 185 µM) | 11 (≈ 34.1 µM) | 88.3 (≈ 274 µM) | 34.9 (≈ 108 µM) | 72.6 (≈ 225 µM) | 65% | 180 (≈ 560 µM) | 30 (≈ 93.1 µM) | – | – | – | 104 | –
21 | CCOC(=O)C1=C(C)NC(=S)NC1c1cccc(OC)c1 (configuration not stated) | 25.6 (≈ 83.6 µM) | 1.3 (≈ 4.24 µM) | 28.1 (≈ 91.7 µM) | 28.3 (≈ 92.4 µM) | 10.2 (≈ 33.3 µM) | inactive | 29.2 (≈ 95.3 µM) | 24.9 (≈ 81.3 µM) | – | – | – | – | –
22 | CCCC1NC(=S)NC(C)=C1C(=O)OCC (configuration not stated) | 40.3 (≈ 166 µM) | 38.1 (≈ 157 µM) | 29.2 (≈ 120 µM) | 50.4 (≈ 208 µM) | 42.4 (≈ 175 µM) | inactive | 22.5 (≈ 92.8 µM) | 27.7 (≈ 114 µM) | – | – | – | – | –
23 | CCOC(=O)C1=C(C)NC(=S)NC1c1ccc(SC)cc1 (configuration not stated) | 35.7 (≈ 111 µM) | 8.5 (≈ 26.4 µM) | 6 (≈ 18.6 µM) | 17.2 (≈ 53.3 µM) | 23.6 (≈ 73.2 µM) | inactive | 21.6 (≈ 67 µM) | 5.3 (≈ 16.4 µM) | – | – | – | – | –
